In brackets after ≈: the same amount, converted by molar mass.
The compounds below were run on Herpes simplex virus-1 TK- KOS ACVr (assay: microbe, parasite or virus in culture). Settings: Human alphaherpesvirus 1, read-out: EC50 Herpes simplex virus-1 TK- KOS ACVr.
Format: cell-based

Question: How did the EC50 turn out when `O=C(O)c1cc(Br)cc(Br)c1-n1c(-c2ccccc2)nc2c(Br)cc(Br)cc2c1=O` [DBR3, 3,5-Dibromo-2-(6,8-dibromo-4-oxo-2-phenyl-4H-quinazolin-3-yl)-benzoic acid] was run?
Answer: > 100 µg/mL

Question: `O=C(O)c1ccccc1-n1c(-c2ccccc2)nc2ccc(Br)cc2c1=O` [MBR1, 2-(6-Bromo-4-oxo-2-phenyl-4H-quinazolin-3-yl)-benzoic acid] was tested. Which EC50 did it give?
Answer: > 20 µg/mL

Question: Which EC50 does the source give for `NC(=O)c1ncn([C@@H]2O[C@H](CO)[C@@H](O)[C@H]2O)n1` [Ribavirin, reference compound] here?
Answer: > 250 µg/mL

These compounds were tested on Vaccinia virus (assay: microbe, parasite or virus in culture). Settings: not given.
Format: cell-based

Question: With `O=C(O)c1cc(Br)ccc1-n1c(-c2ccccc2)nc2ccc(Br)cc2c1=O` [MBR2, 5-Bromo-2-(6-bromo-4-oxo-2-phenyl-4H-quinazolin-3-yl)-benzoic acid] as the compound, how does the “EC50 Vaccinia virus” value read?
Answer: distinct antiviral activity

Same assay, conditions: Orthopoxvirus vaccinia, read-out: EC50 Vaccinia virus

Question: Which EC50 does the source give for `O=C(O)c1ccccc1-n1c(-c2ccccc2)nc2ccccc2c1=O` [AA1, 2-(4-oxo-2-phenyl-4H-quinazolin-3-yl)-benzoic acid] here?
Answer: > 100 µg/mL

Question: For `O=C(O)c1cc(Br)cc(Br)c1-n1c(-c2ccccc2)nc2c(Br)cc(Br)cc2c1=O` [DBR3, 3,5-Dibromo-2-(6,8-dibromo-4-oxo-2-phenyl-4H-quinazolin-3-yl)-benzoic acid], which EC50 is on record?
Answer: > 100 µg/mL

Question: `O=C(O)c1ccccc1-n1c(-c2ccccc2)nc2ccc(Br)cc2c1=O` [MBR1, 2-(6-Bromo-4-oxo-2-phenyl-4H-quinazolin-3-yl)-benzoic acid] was tested. Which EC50 did it give?
Answer: > 20 µg/mL

Question: `O=C(O)c1cc(Br)ccc1-n1c(-c2ccccc2)nc2ccc(Br)cc2c1=O` [MBR2, 5-Bromo-2-(6-bromo-4-oxo-2-phenyl-4H-quinazolin-3-yl)-benzoic acid] was tested. Which EC50 did it give?
Answer: 12 µg/mL (≈ 24 µM)

Question: For `NC(=O)c1ncn([C@@H]2O[C@H](CO)[C@@H](O)[C@H]2O)n1` [Ribavirin, reference compound], which EC50 is on record?
Answer: > 250 µg/mL

These compounds were tested on Herpes simplex virus-2 (G) (assay: microbe, parasite or virus in culture). Settings: Human alphaherpesvirus 2, read-out: EC50 Herpes simplex virus-2 (G).
Format: cell-based

Question: For `O=C(O)c1ccccc1-n1c(-c2ccccc2)nc2ccccc2c1=O` [AA1, 2-(4-oxo-2-phenyl-4H-quinazolin-3-yl)-benzoic acid], which EC50 is on record?
Answer: 58 µg/mL (≈ 169 µM)

Question: For `O=C(O)c1cc(Br)cc(Br)c1-n1c(-c2ccccc2)nc2c(Br)cc(Br)cc2c1=O` [DBR3, 3,5-Dibromo-2-(6,8-dibromo-4-oxo-2-phenyl-4H-quinazolin-3-yl)-benzoic acid], which EC50 is on record?
Answer: > 100 µg/mL

Question: `O=C(O)c1ccccc1-n1c(-c2ccccc2)nc2ccc(Br)cc2c1=O` [MBR1, 2-(6-Bromo-4-oxo-2-phenyl-4H-quinazolin-3-yl)-benzoic acid] was tested. Which EC50 did it give?
Answer: > 20 µg/mL

Question: For `O=C(O)c1cc(Br)ccc1-n1c(-c2ccccc2)nc2ccc(Br)cc2c1=O` [MBR2, 5-Bromo-2-(6-bromo-4-oxo-2-phenyl-4H-quinazolin-3-yl)-benzoic acid], which EC50 is on record?
Answer: 12 µg/mL (≈ 24 µM)

Question: `NC(=O)c1ncn([C@@H]2O[C@H](CO)[C@@H](O)[C@H]2O)n1` [Ribavirin, reference compound] was tested. Which EC50 did it give?
Answer: > 250 µg/mL

The compounds below were run on HIV-2(ROD) (assay: Inhibition of HIV-2 induced cytopathic effect in MT-4 cells). Settings: MT4, 120 h, read-out: IC50a (50% effective concentration, 50% protection of MT-4 cells against the cytopathic effect of HIV).
Format: cell-based
Method in brief: (§1)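 MT-4 cells were kept in RPMI 1640 with 10% heat-inactivated FCS, 2 mM glutamine, 0.1% sodium bicarbonate and 20 µg/ml gentamicin. Virus stocks (HIV-1 IIIB/LAI, HIV-2 ROD) were grown and titred in MT-4 cells and stored at -70°. 100-300 CCID50 were added to cells at 6×10^5 cells/ml with test compound, then incubated 5 d at 37°. Protection from cytopathic effect was read as viable cells by MTT. A reference drug was run alike.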

Question: For `O=C(O)c1ccccc1-n1c(-c2ccccc2)nc2ccccc2c1=O` [AA1, 2-(4-oxo-2-phenyl-4H-quinazolin-3-yl)-benzoic acid], which EC50 is on record?
Answer: > 125 µg/mL

Question: How did the EC50 turn out when `O=C(O)c1cc(Br)cc(Br)c1-n1c(-c2ccccc2)nc2c(Br)cc(Br)cc2c1=O` [DBR3, 3,5-Dibromo-2-(6,8-dibromo-4-oxo-2-phenyl-4H-quinazolin-3-yl)-benzoic acid] was run?
Answer: > 125 µg/mL

Question: Which EC50 does the source give for `O=C(O)c1ccccc1-n1c(-c2ccccc2)nc2ccc(Br)cc2c1=O` [MBR1, 2-(6-Bromo-4-oxo-2-phenyl-4H-quinazolin-3-yl)-benzoic acid] here?
Answer: > 125 µg/mL

Question: With `O=C(O)c1cc(Br)ccc1-n1c(-c2ccccc2)nc2ccc(Br)cc2c1=O` [MBR2, 5-Bromo-2-(6-bromo-4-oxo-2-phenyl-4H-quinazolin-3-yl)-benzoic acid] as the compound, how does the EC50 read?
Answer: > 60.4 µg/mL

Same assay, conditions: strain ROD, MT-4 cells, 5 d, MTT

Question: For `Cc1cn([C@H]2C[C@H](N=[N+]=[N-])[C@@H](CO)O2)c(=O)[nH]c1=O` [AZT, reference compound], which “IC50a (50% effective concentration, 50% protection of MT-4 cells against the cytopathic effect of HIV)” value is on record?
Answer: 0.00062 µg/mL

These compounds were tested on HIV-1(IIIB) (assay: Inhibition of HIV-1 induced cytopathic effect in MT-4 cells). Settings: strain IIIB, 5 d, MTT.
Format: cell-based, Human immunodeficiency virus-1
Method in brief: as §1

Question: How did the “IC50a (50% effective concentration, 50% protection of MT-4 cells against the cytopathic effect of HIV)” value turn out when `Cc1cn([C@H]2C[C@H](N=[N+]=[N-])[C@@H](CO)O2)c(=O)[nH]c1=O` [AZT, reference compound] was run?
Answer: 0.0012 µg/mL

What follows are compounds tested on Herpes simplex virus-1 (KOS) (assay: microbe, parasite or virus in culture). Settings: HEL cultures; reduces virus-induced cytopathogenicity by 50 %.
Format: cell-based

Question: For `O=C(O)c1cc(Br)ccc1-n1c(-c2ccccc2)nc2ccc(Br)cc2c1=O` [MBR2, 5-Bromo-2-(6-bromo-4-oxo-2-phenyl-4H-quinazolin-3-yl)-benzoic acid], which “EC50 Herpes simplex virus-1 (KOS)” value is on record?
Answer: distinct antiviral activity

Same assay, conditions: Human alphaherpesvirus 1, read-out: EC50 Herpes simplex virus-1 (KOS)

Question: How did the EC50 turn out when `O=C(O)c1ccccc1-n1c(-c2ccccc2)nc2ccccc2c1=O` [AA1, 2-(4-oxo-2-phenyl-4H-quinazolin-3-yl)-benzoic acid] was run?
Answer: 100 µg/mL (≈ 292 µM)

Question: With `O=C(O)c1cc(Br)cc(Br)c1-n1c(-c2ccccc2)nc2c(Br)cc(Br)cc2c1=O` [DBR3, 3,5-Dibromo-2-(6,8-dibromo-4-oxo-2-phenyl-4H-quinazolin-3-yl)-benzoic acid] as the compound, how does the EC50 read?
Answer: > 100 µg/mL

Question: For `O=C(O)c1ccccc1-n1c(-c2ccccc2)nc2ccc(Br)cc2c1=O` [MBR1, 2-(6-Bromo-4-oxo-2-phenyl-4H-quinazolin-3-yl)-benzoic acid], which EC50 is on record?
Answer: > 20 µg/mL

Question: Which EC50 does the source give for `O=C(O)c1cc(Br)ccc1-n1c(-c2ccccc2)nc2ccc(Br)cc2c1=O` [MBR2, 5-Bromo-2-(6-bromo-4-oxo-2-phenyl-4H-quinazolin-3-yl)-benzoic acid] here?
Answer: 12 µg/mL (≈ 24 µM)

Question: How did the EC50 turn out when `NC(=O)c1ncn([C@@H]2O[C@H](CO)[C@@H](O)[C@H]2O)n1` [Ribavirin, reference compound] was run?
Answer: > 250 µg/mL

Each compound was assayed on mock-infected MT-4 cells (assay: Cytotoxicity for mock-infected MT-4 cells). Settings: MTT, printed in both strain rows.
Format: cell-based
Method in brief: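 Mock-infected MT-4 cells were grown in RPMI 1640 with 10% heat-inactivated FCS, 2 mM glutamine, 0.1% sodium bicarbonate and 20 µg/ml gentamicin. Cells (6×10^5 cells/ml) were exposed to test compound, and viability was measured by MTT to derive the 50% cytotoxic concentration. A reference drug was tested the same way.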

Question: `O=C(O)c1ccccc1-n1c(-c2ccccc2)nc2ccccc2c1=O` [AA1, 2-(4-oxo-2-phenyl-4H-quinazolin-3-yl)-benzoic acid] was tested. Which “IC50b (50% cytotoxic concentration, reduces viability of mock-infected MT-4 cells by 50%)” value did it give?
Answer: >125 µg/mL

Question: Which “IC50b (50% cytotoxic concentration, reduces viability of mock-infected MT-4 cells by 50%)” value does the source give for `Cc1cn([C@H]2C[C@H](N=[N+]=[N-])[C@@H](CO)O2)c(=O)[nH]c1=O` [AZT, reference compound] here?
Answer: 65.90 µg/mL

Question: For `O=C(O)c1cc(Br)cc(Br)c1-n1c(-c2ccccc2)nc2c(Br)cc(Br)cc2c1=O` [DBR3, 3,5-Dibromo-2-(6,8-dibromo-4-oxo-2-phenyl-4H-quinazolin-3-yl)-benzoic acid], which “IC50b (50% cytotoxic concentration, reduces viability of mock-infected MT-4 cells by 50%)” value is on record?
Answer: >125 µg/mL

Question: How did the “IC50b (50% cytotoxic concentration, reduces viability of mock-infected MT-4 cells by 50%)” value turn out when `O=C(O)c1ccccc1-n1c(-c2ccccc2)nc2ccc(Br)cc2c1=O` [MBR1, 2-(6-Bromo-4-oxo-2-phenyl-4H-quinazolin-3-yl)-benzoic acid] was run?
Answer: >125 µg/mL

Question: With `O=C(O)c1cc(Br)ccc1-n1c(-c2ccccc2)nc2ccc(Br)cc2c1=O` [MBR2, 5-Bromo-2-(6-bromo-4-oxo-2-phenyl-4H-quinazolin-3-yl)-benzoic acid] as the compound, how does the “IC50b (50% cytotoxic concentration, reduces viability of mock-infected MT-4 cells by 50%)” value read?
Answer: 60.40 µg/mL

The compounds below were run on HEL cultures (assay: not given). Settings: microscopically detectable alteration of normal cell morphology.

Question: Which Minimum cytotoxic concentration does the source give for `O=C(O)c1ccccc1-n1c(-c2ccccc2)nc2ccccc2c1=O` [AA1, 2-(4-oxo-2-phenyl-4H-quinazolin-3-yl)-benzoic acid] here?
Answer: >100 µg/mL

Question: Which Minimum cytotoxic concentration does the source give for `O=C(O)c1cc(Br)cc(Br)c1-n1c(-c2ccccc2)nc2c(Br)cc(Br)cc2c1=O` [DBR3, 3,5-Dibromo-2-(6,8-dibromo-4-oxo-2-phenyl-4H-quinazolin-3-yl)-benzoic acid] here?
Answer: >100 µg/mL

Question: For `O=C(O)c1ccccc1-n1c(-c2ccccc2)nc2ccc(Br)cc2c1=O` [MBR1, 2-(6-Bromo-4-oxo-2-phenyl-4H-quinazolin-3-yl)-benzoic acid], which Minimum cytotoxic concentration is on record?
Answer: 100 µg/mL

Question: How did the Minimum cytotoxic concentration turn out when `O=C(O)c1cc(Br)ccc1-n1c(-c2ccccc2)nc2ccc(Br)cc2c1=O` [MBR2, 5-Bromo-2-(6-bromo-4-oxo-2-phenyl-4H-quinazolin-3-yl)-benzoic acid] was run?
Answer: 100 µg/mL

Source: paper PMC3178989 (Indian Journal of Pharmaceutical Sciences, 2010)
